Experimental data published in ChEMBL document CHEMBL1130018, “Synthesis and anticonvulsant activities of 3,3-dialkyl- and 3-alkyl-3-benzyl-2-piperidinones (delta-valerolactams) and hexahydro-2H-azepin-2-ones (epsilon-caprolactams)” (J Med Chem, 1997).

Assays:
[1] = Neurotoxicity was evaluated by a rotarod test; format: toxicity; details: mouse
Summary of the method: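 Mice were given at least four i.p. doses of compound in 30% polyethylene glycol at 0.01 mL/g, with six per dose, then tested on the rotorod. TD50 is the dose at which 50% failed, with 95% fiducial limits. Where these could not be calculated, the highest all-nontoxic dose and the lowest all-toxic dose are given instead.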

[2] = biological target: GABA-A receptor; anion channel; assay: Ability to displace radioligand [35S]TBPS from Gamma-aminobutyric acid A receptor binding site in rat brain membranes; format: cell membranes
Summary of the method: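 Values are mean and range from duplicate experiments, each run in triplicate. For some lactams the values are mean ± SEM of three experiments run in triplicate. Read-out is IC50 (mM) for displacement of [35S]TBPS.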

[3] = species: Mus musculus; assay: Anticonvulsant activity expressed as dose at which 50% of the mice were protected from tonic hindlimb seizures induced by maximal electroshock (MES); format: functional
Summary of the method: (§1)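 Mice were given at least four doses, with six animals per dose. Compound was dissolved in 30% polyethylene glycol and injected i.p. at 0.01 mL/g body weight. Challenge was pentylenetetrazole 85 mg/kg (clonic seizures) or maximal electroshock (tonic hindlimb extension). ED50 is the dose protecting 50%, with 95% fiducial limits.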

[4] = biological target: GABA-A receptor; anion channel (Rattus norvegicus) (UniProt O09028+P15431+P18506+P18508+P19969+P20236+P23574+P23576+P28471+P28473+P30191+P62813+P63079+P63138+Q91ZM7+Q9ES14); assay: Induced potentiation of 3 uM GABA-mediated chloride currents at 1 mM in the presence of 3 mM alpha-IMGBL (picrotoxin antagonist); format: functional
Summary of the method: (§2)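 Whole-cell peak current evoked by 3 μM GABA, with test compound alone or with 3 mM α-isopropyl-α-methyl-γ-butyrolactone, in cultured rat hippocampal neurons. Each peak was normalized to the peak from 3 μM GABA alone on the same cell, with 100% meaning no change. Values are mean ± SEM over 5–14 cells. Alone vs plus antagonist was compared by Student's t test.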

[5] = system: Mus musculus; assay: Anticonvulsant activity expressed as dose at which 50% of the mice were protected from clonic seizures induced by pentylenetetrazole (85 mg/Kg); format: functional; summary of the method: as §1
[6] = species: Rattus norvegicus; assay: Antagonism of compound (600 uM) induced potentiation of 3 uM GABA-mediated chloride currents in cultured rat hippocampal neurons; format: functional
Summary of the method: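 Cultured rat hippocampal neurons. Test compound was applied with 3 μM GABA, with and without α-isopropyl-α-methyl-γ-butyrolactone (3 mM). Peak current was normalized to the peak from 3 μM GABA alone on the same cell, where 100% means no change. Mean ± SEM over N cells; Student's t test compared compound alone with compound plus antagonist.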

[7] = Protective Index (PI) determined as the ratio of toxic dose (TD50) and effective dose (ED50 (PTZ)); format: ADME; details: mouse; read-out: PI
Summary of the method: (§3)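 The protective index was calculated as rotorod TD50 divided by the ED50 against PTZ- or MES-induced seizures. All values come from i.p. dosing in 30% polyethylene glycol in mice, six per dose.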

[8] = Protective Index (PI) determined as the ratio of toxic dose (TD50) and effective dose (ED50 (MES)); format: ADME; details: mouse; read-out: PI; summary of the method: as §3
[9] = species: Rattus norvegicus; assay: Antagonism of compound (200 uM) induced potentiation of 3 uM GABA-mediated chloride currents in cultured rat hippocampal neurons; format: functional; summary of the method: as §2
[10] = system: Mus musculus; assay: Anticonvulsant activity expressed as dose at which 50% of the mice were protected from clonic seizures induced by pentylenetetrazole (85 mg/Kg); cytotoxicity observed at 300 mg/kg; format: functional
[11] = species: Rattus norvegicus; assay: Antagonism of compound (300 uM) induced potentiation of 3 uM GABA-mediated chloride currents in cultured rat hippocampal neurons; format: functional; summary of the method: as §2
[12] = species: Rattus norvegicus; assay: Antagonism of compound (1 mM) induced potentiation of 3 uM GABA-mediated chloride currents in cultured rat hippocampal neurons; format: functional; summary of the method: as §2

| SMILES | TD50 [1] | IC50 [2] | ED50 [3] | Response [4] | ED50 [5] | Response [6] | selectivity ratio [7] | selectivity ratio [8] | Response [9] | ED50 [10] | Response [11] | Response [12] |
| --- | --- | --- | --- | --- | --- | --- | --- | --- | --- | --- | --- | --- |
| O=C1CCCCN1 | > 600 mg/kg | 197 mM | > 600 mg/kg |  |  |  |  |  |  |  |  |  |
| CCC1(Cc2ccccc2)CCCCNC1=O (configuration not stated) | > 100 mg/kg | 0.09 mM | > 100 mg/kg | 107% | > 100 mg/kg | 128% |  |  |  |  |  |  |
| CCC1CCCNC1=O (configuration not stated) | > 325 mg/kg | 8.78 mM | 550 mg/kg |  | 297 mg/kg |  | > 1.09 | > 0.59 |  |  |  |  |
| CCC1(CC)CCCCNC1=O | 131 mg/kg | 0.38 mM | 178 mg/kg | 105% | 226 mg/kg |  | 0.58 | 0.74 | 117% |  |  |  |
| O=C1NCCCC1Cc1ccccc1 (configuration not stated) | 289 mg/kg | 1.44 mM | 41 mg/kg |  | 82 mg/kg |  | 3.52 | 7.05 |  |  |  |  |
| CCC1(CC)CCNC1=O |  |  |  |  |  |  | 5.65 | 1.49 |  |  |  |  |
| O=C1CCCCCN1 [CAPROLACTAM] | < 300 mg/kg | 17.4 mM | > 300 mg/kg |  |  |  | < 1 | < 1 |  | > 300 mg/kg |  |  |
| CCCC(CCC)C(=O)O [VALPROIC ACID] |  |  | 206 mg/kg |  |  |  |  |  |  |  |  |  |
| CCC1(Cc2ccccc2)CCCNC1=O (configuration not stated) | 103 mg/kg | 0.27 mM | 70 mg/kg | 93% |  |  | 1.69 | 1.47 |  |  | 138% |  |
| CCC1(C)CC(=O)NC1=O (configuration not stated) [ETHOSUXIMIDE] | 378 mg/kg |  | > 562 mg/kg |  |  |  | 2.35 | < 0.67 |  |  |  |  |
| CCC1(C)CCCNC1=O (configuration not stated) | 378 mg/kg | 4.41 mM | 199 mg/kg |  | 168 mg/kg |  | 2.25 | 1.9 |  |  |  |  |
| O=C1NCCC1Cc1ccccc1 (configuration not stated) |  |  |  |  |  |  | 2.03 | 3.51 |  |  |  |  |
| CCC1(c2ccccc2)C(=O)NC(=O)NC1=O [PHENOBARBITAL] | 88 mg/kg |  | 17 mg/kg |  |  |  | 4 | 5.18 |  |  |  |  |
| CCC1(CC)CCCNC1=O | 165 mg/kg | 1.31 mM | 54 mg/kg | 102% | 37 mg/kg |  | 4.46 | 3.06 |  |  |  | 142% |
| CC1(Cc2ccccc2)CCCNC1=O (configuration not stated) | 125 mg/kg | 0.73 mM | 50 mg/kg |  |  |  | 2.23 | 2.5 |  |  |  |  |
| CC1CCCNC1=O (configuration not stated) | > 600 mg/kg | 27.7 mM |  |  |  |  |  |  |  |  |  |  |
| CCC1CCCCNC1=O (configuration not stated) | 145 mg/kg | 3.2 mM | 249 mg/kg |  | 210 mg/kg |  | 0.69 | 0.58 |  |  |  |  |
